Results on 13 compounds are retold here after ChEMBL document CHEMBL1126272, “Inhibition of collagenase by aranciamycin and aranciamycin derivatives” (J Med Chem, 1992).

Assay [1] in a line: Concentration inhibiting [3H]TdR incorporation in Yoshida sarcoma tumor cells in vitro in rats. Type of assay: functional, cell-based, Rattus norvegicus. The method, boiled down: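 Yoshida sarcoma cells kept by weekly intraperitoneal passage in Lewis rats. Peritoneal cells washed, placed in RPMI 1640 with 10% FCS at 37 °C, 5% CO2. Nonadherent cells taken after 2 h, set at 10^6 cells/mL, then exposed 24 h to compounds (10^-8–10^-4 M, DMSO ≤0.5%). [3H]thymidine (1 μCi/mL) given for the last 4 h. IC50 for incorporation into DNA read from dose-response curve.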

The target in assay [2] is Pancreatic elastase (Sus scrofa) (UniProt P08419+P00772). As to the kind of experiment: Inhibition of Pancreatic elastase at 10e-5 M; NI means no inhibition. Type of assay: protein assay. The method, boiled down:
(§1)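 Porcine pancreatic elastase diluted to 2 mg/mL in PBS pH 7.5. Substrate N-acetyl-Ala-Ala-Ala-p-nitroanilide, 0.2 mM in PBS with 5% DMSO, preincubated 5 min at 37 °C with or without compound. Enzyme then added and the reaction followed at 410 nm for 5 min. Compounds dissolved in DMSO, ≤0.5% in samples.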

In assay [3] the target is Serine protease 1 (Homo sapiens) (UniProt P07477). As to the kind of experiment: Inhibitory activity against trypsin at 10e-5 M; NI = no inhibition. The method, boiled down: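 Trypsin dissolved at 1 mg/mL in PBS pH 7.5. Substrate N-α-benzoyl-L-arginine-p-nitroanilide, 0.2 mM in PBS with 5% DMSO, preincubated 5 min at 37 °C with or without compound. Enzyme then added and the reaction followed at 410 nm for 5 min. Compounds dissolved in DMSO, ≤0.5% in samples.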
Sequence of Serine protease 1 (Homo sapiens) (P07477 whole entry): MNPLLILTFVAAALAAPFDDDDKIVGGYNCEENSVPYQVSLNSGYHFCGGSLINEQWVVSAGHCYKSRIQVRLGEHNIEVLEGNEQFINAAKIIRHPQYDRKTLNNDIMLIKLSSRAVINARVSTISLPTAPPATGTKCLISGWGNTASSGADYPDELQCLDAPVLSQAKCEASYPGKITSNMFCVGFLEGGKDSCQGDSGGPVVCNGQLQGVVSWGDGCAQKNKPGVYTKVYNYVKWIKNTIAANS

Assay [4] deals with T1, Chymotrypsin-like elastase family member 2A (Sus scrofa) (UniProt P08419).
T1 sequence (whole entry): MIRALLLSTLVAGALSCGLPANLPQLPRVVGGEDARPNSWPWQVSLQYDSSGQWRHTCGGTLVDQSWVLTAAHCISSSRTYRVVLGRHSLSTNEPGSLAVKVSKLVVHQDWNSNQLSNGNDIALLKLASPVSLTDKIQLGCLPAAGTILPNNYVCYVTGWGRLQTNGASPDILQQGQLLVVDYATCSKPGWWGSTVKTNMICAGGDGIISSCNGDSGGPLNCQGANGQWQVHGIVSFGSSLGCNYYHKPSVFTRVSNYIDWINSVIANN
As to the kind of experiment: Inhibitory activity against elastase at a concentration of 10e-5 M; NI means no inhibition. Put shortly:
as §1

The structures appear in SMILES notation. Activity calls are given as the source filed them. No cut-off for these calls is given here. Bounds are passed on as bounds.

Sequence of Pancreatic elastase (Sus scrofa) (P00772 whole entry, looked up, one chain of several): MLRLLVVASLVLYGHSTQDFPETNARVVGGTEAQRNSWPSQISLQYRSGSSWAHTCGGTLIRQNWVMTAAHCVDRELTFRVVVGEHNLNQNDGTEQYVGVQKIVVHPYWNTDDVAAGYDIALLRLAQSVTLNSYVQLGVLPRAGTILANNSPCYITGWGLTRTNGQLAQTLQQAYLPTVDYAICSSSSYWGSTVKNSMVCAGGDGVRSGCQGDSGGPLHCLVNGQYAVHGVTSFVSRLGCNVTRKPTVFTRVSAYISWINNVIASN

`COC1C(O[C@@H]2c3c(cc4c(c3O)C(=O)c3c(O)cccc3C4=O)C(=O)[C@@](C)(O)[C@H]2OC)OC(C)C(OC(C)=O)C1OC(C)=O` (some centres undefined) showed an IC50 in assay [1] of 1300 nM. Moreover, the inhibition entry in assay [2] and in assay [3] was “inactive” in each case.
`CCOP(=O)(OCC)O[C@]1(C)C(=O)c2cc3c(c(O)c2[C@@H](OC2OC(C)C(O)C(O)C2OC)[C@@H]1OC)C(=O)c1c(O)cccc1C3=O` (some centres undefined) gave an IC50 in assay [1] of 630 nM. In addition, the inhibition result in assay [2] and in assay [3] was “inactive” each time.
`COC1C(O[C@@H]2c3c(cc4c(c3O)C(=O)c3c(O)cccc3C4=O)C(=O)[C@@](C)(O)[C@H]2OC)OC(C)C(O)C1O[Si](C)(C)C(C)(C)C` (some centres undefined): 1400 nM corresponded to half-maximal inhibition in assay [1] (IC50). The inhibition result in assay [2] and in assay [3] was “inactive” in each case.
With `COc1cccc2c1C(=O)c1c(O)c3c(c(O)c1C2=O)C[C@@](O)(C(C)=O)C[C@@H]3O[C@H]1C[C@H](N)[C@H](O)[C@H](C)O1` [DAUNORUBICIN], in assay [1], the IC50 was < 20 nM. In addition, the inhibition result in assay [2] and in assay [3] was “inactive” throughout.
With `CC[C@@]1(O)C[C@H](O[C@H]2C[C@H](N(C)C)[C@H](O[C@H]3C[C@H](O)[C@H](O[C@H]4CCC(=O)[C@H](C)O4)[C@H](C)O3)[C@H](C)O2)c2c(cc3c(c2O)C(=O)c2c(O)cccc2C3=O)[C@H]1C(=O)OC` [ACLARUBICIN], the inhibition result in assay [4] and in assay [3] was “inactive” throughout. The IC50 in assay [1] is < 20 nM.
Compound `COC1C(C)OC(O[C@@H]2c3c(cc4c(c3O)C(=O)c3c(O)cccc3C4=O)C(=O)[C@@](C)(O)[C@H]2OC)C(OC)C1OC` (some centres undefined) gave a concentration for half-maximal inhibition (IC50) in assay [1] of 4700 nM. Also, the inhibition entry in assay [2] and in assay [3] was “inactive” each time.
Turning to `CO[C@H]1[C@H](O)c2c(cc3c(c2O)C(=O)c2c(O)cccc2C3=O)C(=O)[C@@]1(C)O`, in assay [1], the half-maximal inhibitory concentration (IC50) was determined as 600 nM. Further, the inhibition result in assay [2] and in assay [3] was “inactive” throughout.
In assay [1], `COC1C(O[C@@H]2c3c(cc4c(c3O)C(=O)c3c(ccc(N(C)C)c3O)C4=O)C(=O)[C@@](C)(O)[C@H]2OC)OC(C)C(O)C1O` (some centres undefined) came in with an IC50 of 630 nM. For the same compound, the inhibition result in assay [2] and in assay [3] was “inactive” in each case.
For the compound `COC1C(O[C@@H]2c3c(cc4c(c3O)C(=O)c3c(O)cccc3C4=O)C(=O)[C@](C)(O)[C@H]2OC)OC(C)C(O)C1O` (some centres undefined), the IC50 in assay [1] stood at 1000 nM. Further, the inhibition entry in assay [2] and in assay [3] was “inactive” each time.
In assay [1], `COC1C(O[C@@H]2c3c(cc4c(c3O)C(=O)c3c(O)cccc3C4=O)C(=O)[C@@](C)(O)[C@H]2OC)OC(C)C(O)C1O` (some centres undefined) came in with an IC50 of 2200 nM. For the same compound, the inhibition result in assay [2] and in assay [3] was “inactive” throughout.
`COC1C(O[C@@H]2c3c(cc4c(c3O)C(=O)c3c(O)cccc3C4=O)C(/N=N/S(=O)(=O)c3ccc(C)cc3)[C@@](C)(O)[C@H]2OC)OC(C)C(O)C1O` (some centres undefined) yielded a concentration for half-maximal inhibition (IC50) in assay [1] of 3900 nM. Besides, the inhibition entry in assay [2] and in assay [3] was “inactive” in each case.
Turning to `COC1C(O[C@@H]2c3c(cc4c(c3O)C(=O)c3c(O)c(N(C)C)cc(N(C)C)c3C4=O)C(=O)[C@@](C)(O)[C@H]2OC)OC(C)C(O)C1O` (some centres undefined), the midpoint of inhibition in assay [1], the IC50, lay at 5000 nM. Also, the inhibition entry in assay [2] and in assay [3] was “inactive” in each case.
As to `COc1cccc2c1C(=O)c1c(O)c3c(c(O)c1C2=O)C[C@@](O)(C(=O)CO)C[C@@H]3O[C@H]1C[C@H](N)[C@H](O)[C@H](C)O1` [DOXORUBICIN], the half-maximal inhibitory concentration (IC50) in assay [1] is < 20 nM. Also, the inhibition result in assay [2] and in assay [3] was “inactive” throughout.

Usually IC50 stands for the concentration that inhibits the measured activity by half. The low end stands for greater potency, the high end for weaker potency.
